Reference: ChEMBL document CHEMBL1126928, “N-(1-arylpropionyl)-4-aryltetrahydropyridines, a new class of high-affinity selective sigma receptor ligands” (J Med Chem, 1993)

Columns and labels:
D(2) dopamine receptor [1] = target: T1, D(2) dopamine receptor (Bos taurus, UniProt P20288); assay: Binding affinity against Dopamine receptor D2 in bovine striatal homogenate using 200 pM [3H]- spiperone and 250 nM unlabeled ketanserin
In short: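 Bovine striatal homogenate, run like the σ assay, with 200 pM [³H]spiperone (21.2 Ci/mmol). Incubation buffer pH 7.40 containing 250 nM ketanserin to block 5-HT2 binding. Measured by filtration and scintillation counting. Results given as IC50.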

[2] = target: T2, Serotonin 2 (5-HT2) receptor (Rattus norvegicus) (UniProt P30994+P08909+P14842); assay: Percent inhibition of binding of 1.0 nM [3H]ketanserin to 5-hydroxytryptamine 2 receptor in rat cortical membranes at 10 e -5 M; format: cell membranes; conditions: Membrane
In short: (§1)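 1.0 nM [3H]ketanserin bound to rat cortical membranes. Percent inhibition measured at 10^-5 M test compound, with nonspecific binding defined by 10 μM methysergide.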

[3] = target: D(1A) dopamine receptor (Rattus norvegicus) (UniProt P18901); assay: Binding affinity for dopamine receptor D1 in rat striatal membranes using 500 pM [3H]- SCH 23390 radioligand; format: cell membranes; conditions: Striatum; Membrane
In short: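 Test compound at 10^-5 M, reported as percent inhibition of 500 pM [3H]SCH 23390 binding to rat striatal membranes. Nonspecific binding defined with 100 nM unlabeled SCH 23390.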

[4] = target: T3, Serotonin 1 (5-HT1) receptor (Rattus norvegicus) (UniProt P28564+P30940+P19327+P28565); assay: Percent inhibition of binding of 3.0 nM [3H]5-HT to 5-hydroxytryptamine 1 receptor in rat caudate membranes at 10 e -5 M; format: cell membranes; conditions: Membrane
In short: (§2)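 Rat caudate membranes incubated with 3.0 nM [3H]-5-HT binoxalate. Percent inhibition recorded at 10^-5 M test compound, with nonspecific binding set with 10 μM unlabeled 5-HT.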

[5] = target: Glutamate receptor ionotropic, NMDA 2C (Rattus norvegicus) (UniProt Q00961); assay: Binding affinity for Phencyclidine receptor (1 uM) using 2 nM [3H]- TCP radioligand
In short: (§3)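 Test compound at 10^-5 M, reported as percent inhibition of 2 nM [3H]TCP binding. Binding defined with 1 μM PCP.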

D(2) dopamine receptor [6] = target: T1, D(2) dopamine receptor; assay: Inhibition of binding against Dopamine receptor D2 in bovine striatal homogenate using 200 pM [3H]- spiperone and 250 nM unlabeled ketanserin
Rattus norvegicus = species: Rattus norvegicus; assay: Binding affinity against Phencyclidine receptor (1 uM) using 2 nM [3H]- TCP radioligand; in short: as §3
[7] = target: Glutamate receptor ionotropic, NMDA 2C (Rattus norvegicus) (UniProt Q00961); assay: Binding affinity for Phencyclidine receptor (1 uM) using 2 nM [3H]- TCP radioligand.; in short: as §3
[8] = target: T2, Serotonin 2 (5-HT2) receptor (Rattus norvegicus); assay: Percent inhibition of binding of 1.0 nM [3H]-ketanserin to 5-hydroxytryptamine 2 receptor in rat cortical membranes at 10 e-5 M.; format: cell membranes; conditions: Membrane; in short: as §1
[9] = target: T3, Serotonin 1 (5-HT1) receptor (Rattus norvegicus); assay: Percent inhibition of binding of 3.0 nM [3H]5-HT to 5-hydroxytryptamine 1 receptor in rat caudate membranes at 10 e -5 M.; format: cell membranes; conditions: Membrane; in short: as §2

T1 sequence (P20288 whole entry): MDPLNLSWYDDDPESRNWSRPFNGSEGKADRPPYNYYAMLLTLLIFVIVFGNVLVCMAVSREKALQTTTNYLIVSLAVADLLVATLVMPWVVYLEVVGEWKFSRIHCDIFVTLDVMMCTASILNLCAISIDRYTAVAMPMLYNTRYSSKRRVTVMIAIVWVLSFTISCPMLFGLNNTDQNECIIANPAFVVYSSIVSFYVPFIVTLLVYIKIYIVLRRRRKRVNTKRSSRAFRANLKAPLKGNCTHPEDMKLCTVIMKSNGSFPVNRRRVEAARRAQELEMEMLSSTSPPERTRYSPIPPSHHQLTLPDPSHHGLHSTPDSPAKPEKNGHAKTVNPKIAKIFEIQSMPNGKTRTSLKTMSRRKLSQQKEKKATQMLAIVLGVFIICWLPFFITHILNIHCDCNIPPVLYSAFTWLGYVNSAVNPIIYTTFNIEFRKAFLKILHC
T2 sequence (P08909 whole entry, looked up): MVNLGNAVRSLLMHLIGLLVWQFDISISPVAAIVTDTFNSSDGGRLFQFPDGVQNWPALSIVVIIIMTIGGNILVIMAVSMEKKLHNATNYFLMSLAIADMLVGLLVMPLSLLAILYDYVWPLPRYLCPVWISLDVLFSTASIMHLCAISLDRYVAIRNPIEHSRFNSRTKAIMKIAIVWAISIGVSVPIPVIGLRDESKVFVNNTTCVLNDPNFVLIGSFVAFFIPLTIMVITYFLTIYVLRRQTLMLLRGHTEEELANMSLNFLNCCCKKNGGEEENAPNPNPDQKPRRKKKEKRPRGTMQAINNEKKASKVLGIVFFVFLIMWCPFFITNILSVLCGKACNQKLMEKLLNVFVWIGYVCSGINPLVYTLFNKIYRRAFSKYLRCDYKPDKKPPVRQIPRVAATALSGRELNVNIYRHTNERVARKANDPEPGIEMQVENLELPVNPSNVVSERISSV
T2 sequence (P14842 whole entry, looked up): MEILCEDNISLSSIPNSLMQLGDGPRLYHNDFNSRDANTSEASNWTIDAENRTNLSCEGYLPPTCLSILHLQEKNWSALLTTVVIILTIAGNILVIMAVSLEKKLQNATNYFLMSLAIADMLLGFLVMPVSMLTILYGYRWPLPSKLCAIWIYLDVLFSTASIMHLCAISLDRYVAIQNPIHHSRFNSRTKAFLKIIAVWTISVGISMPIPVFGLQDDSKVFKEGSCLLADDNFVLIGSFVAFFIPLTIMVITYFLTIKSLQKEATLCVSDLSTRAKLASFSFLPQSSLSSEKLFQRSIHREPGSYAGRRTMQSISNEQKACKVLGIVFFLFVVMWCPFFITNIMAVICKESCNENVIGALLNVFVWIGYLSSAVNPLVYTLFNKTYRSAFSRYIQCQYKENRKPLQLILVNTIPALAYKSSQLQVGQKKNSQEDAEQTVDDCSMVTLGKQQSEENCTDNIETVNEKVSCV
T2 sequence (P30994 whole entry, looked up): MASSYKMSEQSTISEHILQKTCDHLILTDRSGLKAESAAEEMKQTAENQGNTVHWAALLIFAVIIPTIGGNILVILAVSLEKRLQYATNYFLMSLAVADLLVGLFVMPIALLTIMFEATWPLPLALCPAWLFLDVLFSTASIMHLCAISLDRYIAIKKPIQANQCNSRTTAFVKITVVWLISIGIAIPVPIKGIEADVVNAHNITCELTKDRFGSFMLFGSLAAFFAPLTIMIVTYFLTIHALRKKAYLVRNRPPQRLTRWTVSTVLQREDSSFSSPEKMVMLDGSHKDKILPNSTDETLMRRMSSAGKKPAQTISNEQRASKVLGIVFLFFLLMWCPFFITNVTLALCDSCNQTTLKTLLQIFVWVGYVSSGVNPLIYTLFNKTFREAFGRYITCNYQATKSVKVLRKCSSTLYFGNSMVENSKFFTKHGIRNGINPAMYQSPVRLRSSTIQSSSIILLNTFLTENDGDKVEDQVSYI
Chain of D(1A) dopamine receptor (Rattus norvegicus) (P18901 whole entry): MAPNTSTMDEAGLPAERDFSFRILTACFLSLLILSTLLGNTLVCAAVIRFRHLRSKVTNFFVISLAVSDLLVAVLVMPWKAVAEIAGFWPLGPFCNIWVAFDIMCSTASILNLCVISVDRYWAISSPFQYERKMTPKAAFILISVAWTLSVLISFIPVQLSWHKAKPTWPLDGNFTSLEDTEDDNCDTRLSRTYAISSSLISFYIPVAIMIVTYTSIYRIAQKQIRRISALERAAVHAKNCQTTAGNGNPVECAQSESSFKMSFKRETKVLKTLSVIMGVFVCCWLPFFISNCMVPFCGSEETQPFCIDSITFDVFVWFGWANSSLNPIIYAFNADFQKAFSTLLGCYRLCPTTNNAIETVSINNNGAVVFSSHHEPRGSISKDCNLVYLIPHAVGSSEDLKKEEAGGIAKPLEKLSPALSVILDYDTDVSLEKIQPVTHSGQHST
Chain of Glutamate receptor ionotropic, NMDA 2C (Rattus norvegicus) (Q00961 20-1237 limits assumed): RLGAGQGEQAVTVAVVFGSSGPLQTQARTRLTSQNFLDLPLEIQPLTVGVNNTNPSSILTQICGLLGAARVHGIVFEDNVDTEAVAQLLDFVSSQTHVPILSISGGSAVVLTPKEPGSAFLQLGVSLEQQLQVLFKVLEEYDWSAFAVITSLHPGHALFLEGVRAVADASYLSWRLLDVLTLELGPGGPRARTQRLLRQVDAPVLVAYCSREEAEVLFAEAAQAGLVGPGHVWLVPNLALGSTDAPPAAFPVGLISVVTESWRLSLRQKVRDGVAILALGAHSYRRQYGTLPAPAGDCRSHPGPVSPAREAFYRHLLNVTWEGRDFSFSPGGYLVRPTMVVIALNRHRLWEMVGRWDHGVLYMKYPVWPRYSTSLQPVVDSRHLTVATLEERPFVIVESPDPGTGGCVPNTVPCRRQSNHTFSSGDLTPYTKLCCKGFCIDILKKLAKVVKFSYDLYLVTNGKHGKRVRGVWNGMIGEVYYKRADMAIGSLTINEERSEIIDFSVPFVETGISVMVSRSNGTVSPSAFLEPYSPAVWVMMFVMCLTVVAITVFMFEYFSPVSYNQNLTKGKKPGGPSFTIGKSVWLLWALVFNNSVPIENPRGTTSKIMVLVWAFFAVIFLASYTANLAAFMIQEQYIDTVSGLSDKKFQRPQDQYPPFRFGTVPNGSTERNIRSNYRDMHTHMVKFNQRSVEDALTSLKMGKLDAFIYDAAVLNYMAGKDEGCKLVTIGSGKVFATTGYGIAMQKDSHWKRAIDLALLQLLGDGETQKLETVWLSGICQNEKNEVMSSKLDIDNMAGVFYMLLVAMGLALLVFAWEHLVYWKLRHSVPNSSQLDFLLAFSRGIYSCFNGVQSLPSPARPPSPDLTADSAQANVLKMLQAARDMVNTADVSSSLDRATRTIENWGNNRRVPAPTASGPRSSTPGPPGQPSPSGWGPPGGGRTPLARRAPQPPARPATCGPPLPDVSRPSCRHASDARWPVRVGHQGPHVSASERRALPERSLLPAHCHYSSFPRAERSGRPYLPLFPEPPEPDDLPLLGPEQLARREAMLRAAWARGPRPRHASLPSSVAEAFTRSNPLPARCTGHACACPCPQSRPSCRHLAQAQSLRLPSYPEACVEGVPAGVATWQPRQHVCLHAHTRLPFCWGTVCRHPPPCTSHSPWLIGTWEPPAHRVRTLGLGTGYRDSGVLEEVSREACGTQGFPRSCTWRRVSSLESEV

Compound | IC50 (D(2) dopamine receptor [1]) | further results
O=C(CCN1CC=C(c2ccc(Cl)cc2)CC1)c1ccccc1F | > 5 µM | –
C1=C(c2ccccc2)CCNC1 | > 5 µM | –
O=C(CCN1CC=C(c2ccc(Cl)cc2)CC1)c1ccc(F)cc1 | > 5 µM | –
COc1ccc(C(=O)CCN2CC=C(c3ccc(Cl)cc3)CC2)cc1OC | > 5 µM | –
O=C(CCN1CC=C(c2ccccc2)CC1)c1ccccc1 | > 5 µM | –
CCN(CC)CCC(=O)c1ccccc1 | > 5 µM | –
c1ccc(CCCCN2CCC(c3ccccc3)CC2)cc1 | 0.335 µM | –
O=C(CCN1CC=C(c2ccc(Cl)cc2)CC1)c1ccc(Cl)cc1 | > 5 µM | inhibition [2]: 84%; Binding affinity [3]: 31.6; inhibition [4]: 49.5%; Binding affinity [5]: 5.8
O=C(CCN1CC=C(c2ccc(Cl)cc2)CC1)c1ccc(F)c(F)c1 | > 5 µM | –
O=C(CCN1CC=C(c2ccc(F)cc2)CC1)c1ccc(Cl)cc1 | > 15 µM | –
CN(C)CCC(=O)c1ccccc1 | > 5 µM | –
N#Cc1ccc(C(=O)CC2CCN(CC3CC3)CC2)cc1 | – | IC50 (D(2) dopamine receptor [6]): > 1 µM
O=C(CCN1CC=C(c2ccc(Cl)cc2)CC1)c1ccc(Cl)c(Cl)c1 | > 5 µM | –
Clc1ccc(C2=CCNCC2)cc1 | > 5 µM | –
O=C(CCN1CC=C(c2ccc(F)cc2)CC1)c1ccc(Br)cc1 | > 13 µM | –
O=C(CCN1CC=C(c2ccc(Cl)cc2)CC1)c1ccc2c(c1)OCO2 | > 5 µM | –
O=C(CCN1CCC(c2ccccc2)CC1)c1ccccc1 | > 5 µM | –
O=C(CCN1CC=C(c2ccc(Cl)cc2)CC1)c1ccc(Br)cc1 | > 5 µM | –
O=C(CCN1CC=C(c2ccc(F)cc2)CC1)c1ccc(F)cc1 | > 10 µM | –
O=C(CCN1CC=C(c2ccc(F)cc2)CC1)c1ccccc1 | > 5 µM | inhibition [2]: 94.8%; inhibition (Rattus norvegicus): 0%; inhibition [3]: 23.9%; inhibition [4]: 64.5%
O=C(CCN1CC=C(c2ccc(Cl)cc2)CC1)c1ccccc1 | > 5 µM | Binding affinity [3]: 19; Binding affinity [7]: 0; inhibition [8]: 96.9%; inhibition [9]: 72.4%
CCCN(CCC)CCC(=O)c1ccccc1 | > 5 µM | –
